DAGLB inhibitor – blocks human DAGLB lipase activity | Q8NCG7 | HEK293T DAGLB membrane lysate, EnzChek fluorogenic substrate | inhibition, % at 5.17 µM | 340,000 compounds, 0.059% hits; in the data active = inhibition above about 34%;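 also: 0% = enzyme with vehicle and 100% = wells lacking enzyme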
MPTP block – inhibitors of mitochondrial permeability transition pore. isolated mouse mitochondria, Ca2+ swelling absorbance, 30 min. inhibition, % at 10 µM. 360,000 compounds, 1.4% hits;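 active = inhibition of 50% or more, scaled per plate between neutral and stimulator controls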;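 also: 0% = DMSO wells given calcium and 100% = 1 mM EGTA wells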
TAAR1 ag – agonists of human TAAR1; Q96RJ0; CHO RD-HGA16 TAAR1, Fluo-8 calcium fluorescence; vehicle wells 0%, saturating PEA agonist 100%; activation, % at 3 µM; 360,000 compounds, 0.99% hits;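 active = activation above the mean activation of all test compounds in the run plus 3 SD, cut at about 38% in these data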
Target sequence (Q96RJ0 whole entry, looked up): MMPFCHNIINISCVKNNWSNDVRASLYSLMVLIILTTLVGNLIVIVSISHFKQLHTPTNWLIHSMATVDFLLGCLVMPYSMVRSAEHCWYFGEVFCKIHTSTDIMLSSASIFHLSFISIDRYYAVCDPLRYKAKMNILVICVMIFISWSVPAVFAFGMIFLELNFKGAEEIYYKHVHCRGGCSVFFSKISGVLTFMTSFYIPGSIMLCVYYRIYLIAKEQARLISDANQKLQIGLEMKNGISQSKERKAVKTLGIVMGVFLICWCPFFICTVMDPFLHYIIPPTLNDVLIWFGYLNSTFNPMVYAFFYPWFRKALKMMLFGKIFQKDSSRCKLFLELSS
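System: CHO-derived RD-HGA16 cells with stable Gα16 and human TAAR1. Times: 17-24 h plating, Fluo-8 75 min 37 °C, 30 min RT. Measured by: calcium-sensitive Fluo-8 signal, excitation 470-495, emission 515-575 nm. Read-out basis: % activation relative to PEA EC100 response. Control set: DMSO and PEA EC100. Repeats: no replicates (n 1).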
GPR7 antag – antagonists of human GPR7 (neuropeptides B/W receptor 1). 290,000 compounds, 1.1% hits. inhibition, % at 4.4 µM. GPR7-expressing cells, fluorescence antagonist assay. P48145; in the data active = inhibition above about 16%, passing the limit was not always enough;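 also: cells stimulated with the agonist NPW; 0% = agonist with vehicle and 100% = vehicle without agonist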
Target sequence (P48145 whole entry, looked up): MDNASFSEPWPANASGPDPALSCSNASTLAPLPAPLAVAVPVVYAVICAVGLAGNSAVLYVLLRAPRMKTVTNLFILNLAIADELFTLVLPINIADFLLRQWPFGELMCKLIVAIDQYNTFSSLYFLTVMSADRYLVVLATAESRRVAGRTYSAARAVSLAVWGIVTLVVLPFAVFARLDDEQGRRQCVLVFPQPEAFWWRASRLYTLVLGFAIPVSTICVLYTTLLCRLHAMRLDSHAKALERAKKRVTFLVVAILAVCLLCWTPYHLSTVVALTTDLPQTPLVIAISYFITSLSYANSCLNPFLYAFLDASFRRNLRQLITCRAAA
TAAR1 antagonist – human TAAR1 antagonism. Q96RJ0. CHO RD-HGA16 TAAR1, Fluo-8 calcium fluorescence, antagonist. inhibition, % at 3 µM. 360,000 compounds, 1.5% hits;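 active = inhibition above a per-plate cutoff, the mean inhibition of test compounds on that plate plus 3 SD, cut at about 49% in these data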;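 also: 0% = DMSO plus EC80 beta-PEA response and 100% = DMSO alone without agonist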
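Test system: CHO RD-HGA16 cells bearing hTAAR1 | Reagent: β-PEA, EC80 | Compound dosing: 3 µM, single point | Schedule: Dye loading 75 min at 37 °C, then 30 min room temperature | Signal: Calcium fluorescence with Fluo-8 | Evaluation: Percent inhibition of PEA-evoked calcium signal, max/basal emission ratio | Control set: DMSO-only wells and EC80 β-PEA-stimulated wells | Repeats: Singlicate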
Rh123 counter – membrane potential counter-screen of mitochondrial pore inhibitors; shares compounds with MPTP block; isolated mitochondria, Rhodamine 123 fluorescence; inhibition, % at 10 µM; 5,000 compounds, 78% hits; in the data active = inhibition above about 22%;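 also: 0% = DMSO vehicle and 100% = positive control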
MPTP swell DR – dose response confirmation of mitochondrial permeability transition pore inhibitors; shares compounds with MPTP block; isolated mitochondria swelling, absorbance; IC50, µM; 780 compounds, 58% hits; in the data active = IC50 below about 20 µM
MPTP counter DR – counter-screen for mitochondrial permeability transition pore inhibitors, dose response; shares compounds with MPTP block; isolated mitochondria counterscreen, fluorescence read-out; IC50, µM; 780 compounds, 49% hits; in the data active = IC50 below about 80 µM
An asterisk follows results filed as active; i = inactive; . = not tested or not shown. This is a sample that favours compounds with a hit; in the whole collection about 4% have one here.

SMILES	DAGLB inhibitor	MPTP block	TAAR1 ag	GPR7 antag	TAAR1 antagonist	Rh123 counter	others
CC1=C(C)C(O)N(Cc2ccccc2)C1=O (stereo unspecified)	0	0	0	-9	4	.
O=C(Nc1cccc(S(=O)(=O)Nc2ccccc2F)c1)c1ccco1	1	1	1	.	11	.
O=C(Nc1cc(C(F)(F)F)ccc1Cl)c1ccc(NC(=O)C(F)(F)F)cc1	-12	7	-2	-7	12	.
c1ccc(CN2CCCC3CC2c2ccccc23)cc1 (stereo unspecified)	.	.	0	.	-7	.
O=c1c(Cc2ccccc2)c(O)c2cccc3c4c(n1c23)CCCC4	4	66*	3	-21	5	80*
O=C(Oc1ccccc1)N1CCCCC1	-1	-2	0	.	-5	.
Cc1ccc2[nH]c3c(NCc4ccco4)ncnc3c2c1	-6	60*	14	-3	23	85*
Cn1ncc(Br)c1NC(=O)Nc1ccc(OC(F)(F)F)cc1	-1	89*	11	11	-7	85*
C[C@@H]1CN([C@@H](C)CO)S(=O)(=O)c2ccc(-c3ccccc3)cc2O[C@@H]1CN(C)Cc1ccccc1C(=O)O	1	-2	3	.	-5	.
Nc1nc2ccccc2cc1C(=O)NCc1ccc(-c2ccccc2)cc1	.	106*	2	.	25	103*
CCCc1cc(=O)oc2cc(C)cc(O)c12	0	78*	12	-14	15	78*
CCNC(=O)C1CCCN(C(=O)c2cc(OC)c(OC)c(OC)c2)CC1 (stereo unspecified)	.	0	2	.	-23	.
Cc1cc(-n2c(C)cc(C(=O)CSc3[nH]c(=O)cc(C(F)(F)F)c3C#N)c2C)no1	4	57*	4	.	-3	72*
CCCc1c(NC(=O)Nc2ccc(F)cc2)cnn1-c1ccccc1	0	52*	9	-20	15	67*
CC(C)S(=O)(=O)c1csc(NC(=O)Nc2cccc([N+](=O)[O-])c2)c1Cl	-3	84*	19	4	15	69*
CCN1/C(=C/C(C)=O)Sc2ccc(OC)cc21	1	0	2	-9	-14	.
O=C(CSc1ccc([N+](=O)[O-])cc1)Nc1cccc(S(=O)(=O)Nc2ccccc2F)c1	5	87*	12	13	39	68*
FC(F)(F)c1cccc(NC(=S)NNC(=S)NCc2ccccc2)c1	17	79*	-3	11	21	72*
CCCCCCc1cc2cc(C(=O)OCC)c(=O)oc2cc1O	1	93*	2	-7	-28	87*
CC1CCc2nc(NC(=O)CN3CCN(Cc4ccc5c(c4)OCO5)CC3)sc2C1 (stereo unspecified)	-4	56*	8	-28	-28	7	MPTP swell DR=i;MPTP counter DR=46*
CCOc1ccc(NC(=O)Nc2ccc3nsnc3c2)cc1	-3	91*	22	-2	29	89*
CCCCCCc1cc2cc(C(=O)NC)c(=N)oc2cc1O	2	96*	24	-7	5	91*
Cn1cncc1C#Cc1ccc2cc(C(C)(C)O)oc(=O)c2c1	1	-1	8	.	-5	.
OC(c1ccc(-c2ccccc2)cc1)c1ncc(-c2cccc(F)c2)[nH]1 (stereo unspecified)	.	0	1	.	5	.
Cc1cc(N2CCN(C(=O)OC(C)(C)C)C[C@H]2C)ccc1N1CC[C@@H](O)C1	.	.	5	.	-11	.
SMILES	DAGLB inhibitor	MPTP block	TAAR1 ag	GPR7 antag	TAAR1 antagonist	Rh123 counter	others
COc1ccc(OC)c(NC(=O)C2(C)CCN2C(=O)CCC2CCCC2)c1 (stereo unspecified)	.	0	5	.	-15	.
CCCCCCCn1c(=N)n(CC(=O)c2ccco2)c2ccccc21	4	83*	9	4	4	41*
Cc1ccc2c(c1)c1c3n2CCN(C(=O)C2CC2)C3CCC1 (stereo unspecified)	-5	1	-1	-12	-11	.
CC(=O)c1ccc(Oc2cc(-c3ccccc3)nc(-c3ccccc3)n2)cc1	-2	53*	0	-10	-13	-1	MPTP swell DR=>100;MPTP counter DR=>80
Cc1csc2c(N3CCN(C(=O)Nc4ccccc4)CC3)ncnc12	1	54*	11	-8	8	24*
Cc1cccc(Nc2nc(-c3c(C)nc4ccccn34)cs2)c1	3	86*	0	23	48	76*
CC(Nc1ncnc2sccc12)c1ccccc1 (stereo unspecified)	0	84*	5	10	14	80*
Cc1cc(C)cc(NC(=S)/N=C(\N)Nc2nc(C)c3ccccc3n2)c1	0	56*	0	-9	-15	-9	MPTP swell DR=>100;MPTP counter DR=>80
CCOC(=O)N1CCN(S(=O)(=O)c2ccc(C(=O)N(CCN(C)C)c3nc4ccc(CC)cc4s3)cc2)CC1	2	0	3	-2	-10	.
O=C(Nc1ccc2nccnc2c1)Nc1ccccc1Cl	-2	-2	8	10	7	.
O=C(NCC1COc2ccccc2O1)c1ccc(F)c(S(=O)(=O)N2CCOCC2)c1 (stereo unspecified)	-2	1	2	.	2	.
O=C(CN1C(=O)S/C(=C\c2ccccc2)C1=O)Nc1cc([N+](=O)[O-])ccc1O	13	58*	7	13	20	79*
O=C(NC(=S)NN1CCCCC1c1cccnc1)c1ccc(Cl)cc1Cl (stereo unspecified)	2	52*	0	-6	-25	65*
O=C(NCCc1cccc(Cl)c1)c1ccc(Cl)c([N+](=O)[O-])c1	1	81*	1	-4	34	94*
NC(COCc1ccccc1)c1csc(Nc2nccc(C(F)(F)F)n2)n1 (stereo unspecified)	.	0	15	.	-17	.
CCn1ccnc1CN(C)C(=O)c1cc(COc2c(F)cccc2F)on1	2	0	2	4	16	.
CCOC(=O)N(C)c1c(CC)nc2c(OCc3ccc(Cl)cc3)cccn12	.	-2	0	.	4	.
O=S(=O)(c1ccc2c(c1)C(O)c1ccccc1CC2)C(F)(F)F (stereo unspecified)	-16	90*	2	.	28	92*
CC1=C(C(=O)N(C(C)C)C(C)C)CC(CC(=O)NCC2CCCCC2)C(=O)N1Cc1ccc(C(C)(C)C)cc1 (stereo unspecified)	.	0	-2	.	-14	.
O=C(Nc1ccc2ccccc2c1)c1ccc(Cl)cc1Cl	-6	0	-1	10	9	.
c1ccc(CNc2nc(N3CCN(Cc4ccccc4)CC3)nc3ccccc23)cc1	.	53*	14	-4	-11	81*

Assay outcomes from PubChem.
